High-throughput results: PubChem, Johns Hopkins Ion Channel Center
TRPC6 activator: activates the mouse TRPC6 cation channel; Q61143; HEK293-TRPC6 membrane potential dye fluorescence; stronger effect = higher value; B-score at 10 µM; actives 0.13% (n = 310,000); AID 2550;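 active = B-score of the integrated fluorescence ratio above library mean plus 3 SD, and starting fluorescence ratio within library mean plus 5 SD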;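 note: higher score means more depolarization so channel activation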
TRPC4 potent: TRPC4 (mouse) allosteric potentiation | HEK293 TRPC4beta/mu-opioid, DAMGO EC20, Fluo-4 Ca2+ flux; stronger effect = higher value | B-score at 10 µM | actives 0.42% (n = 310,000) | AID 2227;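 active = B-score of calcium response area above 5 SD of library B-scores, with initial fluorescence ratio within 5 SD of library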
TRPC4 inh: inhibitors of mouse TRPC4 channel; Q9QUQ5; HEK293 TRPC4beta/mu-opioid, DAMGO-evoked Fluo4 calcium flux; stronger effect = lower value; B-score at 10 µM; actives 0.39% (n = 300,000); AID 2247;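 active = B-score over 3 SD under the library average, no early fluorescence shift, positive overall ratio signal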
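System: stable TRPC4beta/mu-opioid receptor HEK293 cells; Dosing: single-point compound dosing; Measured by: Fluo4 Ca2+ flux fluorescence; Read-out basis: per-well B score of integrated baseline-normalized Fluo4 ratio.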
TRPC6 inhibitor: blocks the mouse TRPC6 cation channel | actives 1.1% (n = 310,000) | B-score at 10 µM | Q61143 | HEK293-TRPC6, membrane potential dye, ACh-evoked depolarization; stronger effect = lower value;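 active = B-score under library mean minus 3 SD, initial fluorescence not abnormally high, positive integrated signal ratio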;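 note: B-score derived from integrated fluorescence ratio over the kinetic read; more negative B-score means stronger inhibition of depolarization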
TRPC4 agonist: opens the mouse TRPC4 cation channel. actives 0.49% (n = 310,000). HEK293 TRPC4beta/mu-opioid, Fluo4 calcium fluorescence; stronger effect = higher value. B-score at 10 µM. Q9QUQ5;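 active = B-score above 5 SD of library B-scores, and initial fluorescence ratio not above library mean plus 5 SD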;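 note: positive B-score marks a calcium rise read as TRPC4 activation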
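system = HEK293 cells stably co-expressing mouse TRPC4beta and mu-opioid receptor | schedule = Fluo4 dye loading 45 min at room temperature, 110 s recording | measure = B-scored integrated calcium fluorescence ratio | signal = Fluo4 calcium-sensitive dye fluorescence, kinetic, 1 Hz baseline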
TRPC4 spec 2: second check of whether TRPC6 inhibitors also affect mouse TRPC4; actives 42% (n = 920); inhibition, % at 10 µM; HEK293 TRPC4/MOR, membrane potential dye fluorescence; channel activated by saturating DAMGO dose; shares compounds with TRPC6 inhibitor;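 active = compounds whose fluorescence signal differed from control wells by over 3 SD, either direction, in both duplicate plates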
TRPC4 spec: selectivity of TRPC6 inhibitors: effect on mouse TRPC4 | shares compounds with TRPC6 inhibitor | HEK293 TRPC4/mu-opioid, membrane potential fluorescence | activity change, negative = inhibition, % at 10 µM | actives 61% (n = 920);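 active = rise or fall in signal beyond 3 SD of buffer-only wells in both replicate plates, either sign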;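 note: integrated kinetic ratio of fluorescence range over baseline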
HEK293 MPD ctr 2-1: parental HEK293 nonspecific activity of TRPC6 inhibitors, second screen. shares compounds with TRPC6 inhibitor. parental HEK293 membrane potential dye fluorescence; maximal acetylcholine challenge after compound addition. signal change vs control, % at 10 µM. actives 31% (n = 920). AID 2779;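 active = membrane potential signal moving either way by over 3 SD of the maximum-effect control, in both duplicate plates, meaning non-specific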
HEK293 MPD ctr-1: parental HEK293 nonspecific activity of TRPC6 inhibitors. shares compounds with TRPC6 inhibitor. parental HEK293 membrane potential dye fluorescence. membrane potential signal change, % at 10 µM. actives 60% (n = 920);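 active = membrane potential signal shifting up or down by more than 3 SD of buffer-only wells, on both duplicate plates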
HEK293 MPD ctr-2: checks TRPC6 modulator effects in parental HEK293 cells | shares compounds with TRPC6 inhibitor | membrane potential dye fluorescence | membrane potential signal change, % at 10 µM | actives 51% (n = 2,400) | AID 488924;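 active = membrane potential signal moves up or down beyond 5 SD from buffer-only wells, on both duplicate plates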
HEK293 MPD ctr 2-2: second counter-screen for TRPC6 modulators: effect in parental HEK293 cells; inhibition, % at 10 µM; membrane potential dye fluorescence; after compound, maximal acetylcholine stimulation; AID 488926; actives 14% (n = 2,400); shares compounds with TRPC6 inhibitor;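 active = membrane potential signal drops by more than 5 SD from the mean control signal, in both duplicate plates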
TRPC4 ctr mod: tests whether TRPC6 modulators also affect mouse TRPC4. shares compounds with TRPC6 inhibitor. HEK293 TRPC4/mu-opioid, membrane potential fluorescence. percent change from control (negative = decrease, positive = increase), % at 10 µM. actives 69% (n = 2,400);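 active = membrane potential signal moved up or down beyond 5 SD of buffer control wells, in both duplicate plates, actives on both sides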
TRPC4 ctr inh 2: second selectivity test of TRPC6 modulators against mouse TRPC4. shares compounds with TRPC6 inhibitor. HEK293 TRPC4/mu-opioid, membrane potential dye fluorescence; stimulated with maximal-effect DAMGO. inhibition, % at 10 µM. actives 55% (n = 2,400). AID 488928;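 active = drop in membrane potential signal beyond 5 SD of the control wells in both duplicate plates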;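 note: TRPC4 counter screen for TRPC6 hits run under conditions tuned for TRPC6 not TRPC4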
TRPC6 block conf: confirmation of mouse TRPC6 inhibitors | shares compounds with TRPC6 inhibitor | HEK293-TRPC6, membrane potential dye, ACh-evoked depolarization | inhibition, % at 10 µM | actives 43% (n = 3,300);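 active = fluorescence ratio falls more than 5 SD below the full-stimulation control mean, in both duplicate runs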;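 note: integrated fluorescence ratio of peak minus minimum over baseline after agonist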
TRPC6 act conf: confirmation of mouse TRPC6 activators; shares compounds with TRPC6 inhibitor; HEK293-TRPC6 membrane potential dye fluorescence, FDSS; activation, % at 10 µM; actives 11% (n = 2,800);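 active = ratio signal rise beyond 5 SD above unstimulated control wells' mean, seen in both duplicate runs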
Hits are given with their value; . = inactive; / = no result given; + = active, no number. Compounds with a hit are over-represented: about 2.3% of the library has one in this group of screens.

SMILES	TRPC6 activator	TRPC4 potent	TRPC4 inh	TRPC6 inhibitor	TRPC4 agonist	HEK293 MPD ctr-2	HEK293 MPD ctr 2-2	TRPC4 ctr mod	TRPC4 ctr inh 2	TRPC6 block conf	TRPC6 act conf	others
Cc1ccc(N2CC(C(=O)NCCC3=CCCCC3)CC2=O)cc1 (stereo not given)	.	.	.	.	.	/	/	/	/	/	/
Cc1cc(C)cc(N=Cc2[nH]c3ccc(Br)c(Cl)c3c2O)c1	36	11	.	.	.	.	.	.	.	.	.
CCOc1ccc(NC(=O)N(CCN2CCOCC2)Cc2ccc3c(c2)CCCN3CC)cc1	.	.	.	.	.	/	/	/	/	/	/
Cc1ccc(C2C(C#N)=C(N)Oc3cc(N)ccc32)cc1 (stereo not given)	13	.	.	.	.	.	.	.	.	.	.
CC1CC(C)(C)N(C(=O)CN2C(=O)c3ccccc3C2=O)c2ccccc21 (stereo not given)	.	.	-7	-5.1	158	183%	.	42%	.	.	/
CC(C)(C)c1ccc(S(=O)(=O)N2CCC(CO)(CC3CCCCO3)CC2)cc1 (stereo not given)	.	.	.	-5.8	.	.	.	17%	.	.	/
CC1(c2nnc(Cc3ccccc3)o2)CC(c2cccc(Cl)c2)=NO1 (stereo not given)	.	.	.	.	.	/	/	/	/	/	/
O=C(Nc1ccccc1F)Nc1ccc([N+](=O)[O-])cc1Cl	.	.	.	.	.	/	/	/	/	/	/
Cc1nn(C(C)C(=O)N2CCN(c3ccccn3)CC2)c(=O)c2cc3occc3n12 (stereo not given)	.	.	.	.	.	/	/	/	/	/	/
Cc1cc(/C=C2\SC(=S)NC2=O)c(C)[nH]1	26.9	.	.	-6.4	.	782.5%	+	107.0%	41.5%	.	164.0%
c1ccc(-c2nc3c(ccc4ccccc43)[nH]2)nc1	.	.	.	-6.24	.	.	.	-9.0%	28.0%	.	.
Cc1ccc(N=Nc2c(=O)[nH]n3c(C)cc(C)nc23)cc1	.	14	.	-6.1	.	-134%	.	-14%	.	41%	.
Cc1n(N)c2ccccc2[n+]1CC(=O)c1ccccc1	.	.	.	.	.	/	/	/	/	/	/
CCOC(=O)c1nc(NCc2cccc(OC)c2)c2ccccc2n1	.	.	.	.	.	/	/	/	/	/	/
CCCn1c2ccc(F)cc2c2nnc(SCCN3CCCCC3)nc21	.	.	.	.	.	/	/	/	/	/	/
O=C(CCS(=O)(=O)c1ccc(F)cc1)Nc1nc(-c2ccncc2)cs1	.	.	.	.	.	/	/	/	/	/	/
CC(Cl)C(=O)Nc1cc(C(F)(F)F)ccc1N1CCOCC1 (stereo not given)	.	.	.	.	.	/	/	/	/	/	/
CCN(CC)CCSc1nnc2c3ccccc3n(CCc3ccccc3)c2n1	.	.	.	-7.5	.	/	/	/	/	.	.	TRPC4 spec 2=18%;TRPC4 spec=0.5%;HEK293 MPD ctr 2-1=.;HEK293 MPD ctr-1=-198%
Cc1cccc(NS(=O)(=O)c2ccc(C(=O)NCCCN3CCCC3=O)cc2)c1C	.	.	.	.	.	/	/	/	/	/	/
COc1ccccc1Nc1nc(N)nc(CN2CCC(Cc3ccccc3)CC2)n1	.	.	.	-6.45	.	100.5%	.	.	83.5%	47.0%	/
Cc1ccc(/C(C#N)=C\c2ccc(N3CCOCC3)o2)cc1	27.1	.	.	.	.	419.5%	.	97.5%	.	.	115.0%
COc1ccc(C(=O)OCC2CC(c3ccccc3)=NO2)cc1OC (stereo not given)	.	.	.	-5.1	.	.	.	.	.	.	.
Cc1nonc1NC(=O)CSc1ccccn1	.	.	.	-5.7	.	.	.	.	.	.	.
O=c1oc(-c2ccc(Cl)c(Cl)c2)nn1-c1ccc(C(F)(F)F)cn1	.	.	.	.	.	/	/	/	/	/	/
CC1CCN(Cc2ccc(NC(=O)CC3Oc4ccccc4NC3=O)cc2)CC1 (stereo not given)	.	.	.	-10	.	/	/	/	/	81%	.	TRPC4 spec 2=.;TRPC4 spec=.;HEK293 MPD ctr 2-1=-8.0%;HEK293 MPD ctr-1=.
SMILES	TRPC6 activator	TRPC4 potent	TRPC4 inh	TRPC6 inhibitor	TRPC4 agonist	HEK293 MPD ctr-2	HEK293 MPD ctr 2-2	TRPC4 ctr mod	TRPC4 ctr inh 2	TRPC6 block conf	TRPC6 act conf	others
Cc1ccc(C)c(-c2csc(N)c2C(=O)OC(C)C)c1	.	.	.	.	.	/	/	/	/	/	/
COc1ccc(C(CNC(=O)c2cncc(Br)c2)N(C)C)cc1 (stereo not given)	.	.	/	.	.	/	/	/	/	/	/
CC#CC(=O)N1CCC(CCC(=O)N(C)Cc2ccccc2)CC1	.	.	.	.	.	/	/	/	/	/	/
COCCNC(=O)CN1C(=O)NC2(CCCc3ccccc32)C1=O (stereo not given)	.	.	.	.	.	/	/	/	/	/	/
CC(=O)Nc1cccn(Cc2c(Cl)cccc2Cl)c1=O	.	.	.	.	.	/	/	/	/	/	/
Cc1ccc2c(c1)c1c3n2CCN=C3CCC1	.	.	.	-5	.	-171%	.	-28%	49%	.	.
Clc1ccc(SCCCCN2CCNCC2)cc1	.	14	.	-7.5	.	/	/	/	/	.	.	TRPC4 spec 2=67%;TRPC4 spec=.;HEK293 MPD ctr 2-1=.;HEK293 MPD ctr-1=2.5%
O=S(=O)(c1ccc(Cl)c(NC(=S)N/N=C/c2ccc(O)cc2)c1)N1CCOCC1	.	.	.	-9.14	.	.	.	.	.	.	.
O=C(N=Nc1c(O)[nH]c2ccc(Cl)cc12)c1cc(-c2cccs2)nc2ccccc12	.	.	.	-5.7	.	.	.	.	.	.	.
CSc1nc(SCC(N)=O)c2c3c(sc2n1)CN(C)CC3	.	.	.	-11	.	-210%	68%	-38%	47%	.	.
